Test results taken from ChEMBL document CHEMBL2311285, “3-Thiomorpholin-8-oxo-8H-acenaphtho [1,2-b] pyrrole-9-carbonitrile (S1) derivatives as pan-Bcl-2-inhibitors of Bcl-2, Bcl-xL and Mcl-1” (Bioorg Med Chem, 2013).
Values after ≈ are worked out from the molar mass of the structure shown. Active and inactive are the calls of the source. No cut-off for these calls is given here.

Tests used:
Bcl-2-like protein 1 = Bcl-2-like protein 1 (Homo sapiens, UniProt Q07817); experiment: Binding affinity to N-terminal 8xHis tagged cBcl-XL (unknown origin) expressed in Escherichia coli BL21 (DE3) by ELISA
[1] = molecular target: T1, Apoptosis regulator Bcl-2 (Homo sapiens, UniProt P10415); experiment: Binding affinity to human Bcl-2 (unknown origin) by ITC assay
[2] = molecular target: T1, Apoptosis regulator Bcl-2; experiment: Binding affinity to human Bcl-2 (unknown origin) by biotin-Bim displacement based ELISA
[3] = molecular target: T2, Induced myeloid leukemia cell differentiation protein Mcl-1 (Homo sapiens, UniProt Q07820); experiment: Binding affinity to cMcl-1 (residues 171 to 327) (unknown origin) by biotin-Bim displacement based ELISA
How it was run: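 Competitive ELISA: biotin-Bim (residues 81-106) at 0.09 µg/mL in blocking buffer bound to streptavidin-coated wells for 1.5 h. Serial compound dilutions (from 10 mM DMSO stock) containing 0.01% Triton X-100 preincubated 1 h with 20 nM His-tagged protein in PBS, then transferred to wells for 2 h. Anti-His-HRP added for 1 h, then TMB for 30 min, stopped with H2SO4. Room temperature throughout.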

[4] = molecular target: T2, Induced myeloid leukemia cell differentiation protein Mcl-1; experiment: Binding affinity to cMcl-1 (residues 171 to 327) (unknown origin) by ITC assay
How it was run: (§1)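 ITC at 25 °C in 20 mM Tris pH 8.0, 150 mM NaCl, 1% DMSO. For wild-type versus R263A comparison, 16 × 2.5 µL injections of 500 µM compound into 50 µM protein. Data were corrected against a buffer-only cell titrated with compound and fitted to a one-site model to give Kd.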

MCF7 = experiment: Induction of apoptosis in human MCF7 cells assessed as cytochrome c release at 5 uM incubated for 12 hrs in presence of Bax/Bak ShRNA by Western blotting method; assay type: functional, cell-based
How it was run: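 Wild-type MCF-7 cells and Bax/Bak shRNA-transfected MCF-7 cells were treated with 5 µM compound. Cytochrome c was detected by western blot in the S-100 cytosolic fraction, obtained from digitonin lysis and centrifugation.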

[5] = Solubility in 1% DMSO/H2O; assay type: physicochemical
[6] = molecular target: Induced myeloid leukemia cell differentiation protein Mcl-1 (Homo sapiens, UniProt Q07820, R263A); experiment: Binding affinity to cMcl-1 R263A mutant (unknown origin) by ITC assay; assay type: single protein; how it was run: as §1
HL-60 = experiment: Induction of apoptosis in human HL60 cells assessed as cytochrome c release at 5 uM incubated for 12 hrs by Western blotting method; assay type: functional, cell-based
How it was run: (§2)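 Cells treated 12 h with 5 µM compound, then lysed in digitonin lysis buffer. After centrifugation, the cytosolic supernatant (S-100) was probed for cytochrome c by western blot. A parallel harvest was used for Mcl-1/Bak and Bcl-2/Bax co-immunoprecipitation.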

K562 = experiment: Induction of apoptosis in human K562 cells assessed as cytochrome c release at 5 uM incubated for 12 hrs by Western blotting method; assay type: functional, cell-based; how it was run: as §2

Sequence of Bcl-2-like protein 1 (Q07817 whole entry): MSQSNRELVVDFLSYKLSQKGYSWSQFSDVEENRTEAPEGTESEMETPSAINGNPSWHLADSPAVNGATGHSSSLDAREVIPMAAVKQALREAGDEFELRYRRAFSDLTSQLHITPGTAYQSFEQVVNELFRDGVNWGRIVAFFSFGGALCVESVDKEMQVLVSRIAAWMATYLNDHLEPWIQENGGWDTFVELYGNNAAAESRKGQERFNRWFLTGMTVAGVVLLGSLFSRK
T2 sequence (Q07820 whole entry, the tested form may be a part): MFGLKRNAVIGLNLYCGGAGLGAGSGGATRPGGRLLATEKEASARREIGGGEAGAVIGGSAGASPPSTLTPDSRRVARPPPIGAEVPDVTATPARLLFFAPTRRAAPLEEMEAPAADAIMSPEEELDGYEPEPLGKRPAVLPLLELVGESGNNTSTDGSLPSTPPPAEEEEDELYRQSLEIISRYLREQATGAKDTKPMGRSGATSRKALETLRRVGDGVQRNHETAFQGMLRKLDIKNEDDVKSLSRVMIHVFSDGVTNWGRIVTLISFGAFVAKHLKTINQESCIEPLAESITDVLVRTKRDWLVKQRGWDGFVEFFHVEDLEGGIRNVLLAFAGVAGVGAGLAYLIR
T1 sequence (P10415 whole entry): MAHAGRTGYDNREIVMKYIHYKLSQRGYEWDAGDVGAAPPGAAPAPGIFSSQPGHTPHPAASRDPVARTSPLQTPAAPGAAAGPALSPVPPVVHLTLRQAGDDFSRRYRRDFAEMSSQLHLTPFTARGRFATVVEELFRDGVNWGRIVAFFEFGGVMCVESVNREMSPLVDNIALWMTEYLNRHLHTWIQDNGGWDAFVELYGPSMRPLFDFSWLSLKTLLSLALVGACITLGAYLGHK
Sequence of Induced myeloid leukemia cell differentiation protein Mcl-1 (Homo sapiens, UniProt Q07820, R263A) (Q07820 whole entry R263A): as the sequence (Q07820 whole entry, the tested form may be a part) above, with R263A counted along it

## COc1ccc(Sc2ccc3c4c(cccc24)C2=NC(=O)C(C#N)=C23)cc1
Bcl-2-like protein 1
  IC50: 833 nM
[1]
  Kd: 955 nM
[2]
  IC50: 945 nM
[3]
  IC50: 388 nM
[4]; read-out: pKd (converted)
  Kd: 389 nM

## CCCCNC1=C2C(=NC1=O)c1cccc3c(Oc4ccc(C(C)C)cc4)ccc2c13
Bcl-2-like protein 1
  IC50: 283 nM
[1]
  Kd: 324 nM
[2]
  IC50: 322 nM
[3]
  IC50: 141 nM
[4]; read-out: pKd (converted)
  Kd: 141 nM

## O=C1N=C2C(=C1NCCCc1ccccc1)c1ccc(Sc3ccc(OO)cc3)c3cccc2c13
Bcl-2-like protein 1
  IC50: 53 nM
[1]
  Kd: 57.5 nM
[2]
  IC50: 57 nM
[3]
  IC50: 42 nM
[4]; read-out: pKd (converted)
  Kd: 41.7 nM

## CC(C)c1ccc(Oc2ccc3c4c(cccc24)C2=NC(=O)C(NCCCc4ccccc4)=C23)cc1
Bcl-2-like protein 1
  IC50: 37 nM
[1]
  Kd: 41.7 nM
[2]
  IC50: 42 nM
[3]
  IC50: 39 nM
[4]; read-out: pKd (converted)
  Kd: 38.9 nM

## CC(C)c1ccc(Oc2ccc3c4c(cccc24)C2=NC(=O)C(C#N)=C23)cc1
Bcl-2-like protein 1
  IC50: 650 nM
[1]
  Kd: 759 nM
[2]
  IC50: 739 nM
[3]
  IC50: 321 nM
[4]; read-out: pKd (converted)
  Kd: 324 nM

## CC(C)NC1=C2C(=NC1=O)c1cccc3c(N4CCSCC4)ccc2c13
[2]
  IC50: > 10000 nM
[3]
  IC50: 2500 nM

## CCCCNC1=C2C(=NC1=O)c1cccc3c(Sc4ccc(OC)cc4)ccc2c13
Bcl-2-like protein 1
  IC50: 315 nM
[1]
  Kd: 355 nM
[2]
  IC50: 356 nM
[3]
  IC50: 150 nM
[4]; read-out: pKd (converted)
  Kd: 151 nM

## CCCCCCNC1=C2C(=NC1=O)c1cccc3c(N4CCSCC4)ccc2c13
Bcl-2-like protein 1
  IC50: 85 nM
[1]
  Kd: 95.5 nM
[2]
  IC50: 96 nM
[3]
  IC50: 37 nM
[4]; read-out: pKd (converted)
  Kd: 37.2 nM

## Cc1cc2c(C(C)C)c(O)c(O)c(C=O)c2c(O)c1-c1c(C)cc2c(C(C)C)c(O)c(O)c(C=O)c2c1O [GOSSYPOL]
[4]; read-out: Kd
  Kd: 2320 nM
MCF7
  Activity: Active

## O=C1N=C2C(=C1NCCCCCc1ccccc1)c1ccc(N3CCSCC3)c3cccc2c13
[2]
  IC50: 1300 nM
[3]
  IC50: 1100 nM

## Nc1ccc(Sc2ccc3c4c(cccc24)C2=NC(=O)C(NCCCc4ccccc4)=C23)cc1
[5]
  solubility: 18 µg/mL (≈ 39 µM)
Bcl-2-like protein 1
  IC50: 18 nM
[1]
  Kd: 20 nM
[2]
  IC50: 20 nM
[3]
  IC50: 10 nM
[4]; read-out: Kd
  Kd: 105 nM
[4]; read-out: pKd (converted)
  Kd: 10 nM
[6]
  Kd: 2340 nM
HL-60
  Activity: Active
MCF7
  Activity: inactive
K562
  Activity: Active

## CCCCNC1=C2C(=NC1=O)c1cccc3c(Sc4ccc(N)cc4)ccc2c13
[5]
  solubility: 27 µg/mL (≈ 67.6 µM)
Bcl-2-like protein 1
  IC50: 165 nM
[1]
  Kd: 191 nM
[2]
  IC50: 190 nM
[3]
  IC50: 50 nM
[4]; read-out: Kd
  Kd: 512 nM
[4]; read-out: pKd (converted)
  Kd: 50.1 nM
[6]
  Kd: 12800 nM
HL-60
  Activity: Active
MCF7
  Activity: inactive
K562
  Activity: Active

## CCCCCCNC1=C2C(=NC1=O)c1cccc3c(Sc4ccc(N)cc4)ccc2c13
Bcl-2-like protein 1
  IC50: 71 nM
[1]
  Kd: 79.4 nM
[2]
  IC50: 80 nM
[3]
  IC50: 30 nM
[4]; read-out: pKd (converted)
  Kd: 29.5 nM

## CCCCCCNC1=C2C(=NC1=O)c1cccc3c(Oc4ccc(C(C)C)cc4)ccc2c13
Bcl-2-like protein 1
  IC50: 162 nM
[1]
  Kd: 182 nM
[2]
  IC50: 184 nM
[3]
  IC50: 75 nM
[4]; read-out: Kd
  Kd: 802 nM
[4]; read-out: pKd (converted)
  Kd: 79.4 nM
[6]
  Kd: 19200 nM

## CCCCNC1=C2C(=NC1=O)c1cccc3c(N4CCSCC4)ccc2c13
Bcl-2-like protein 1
  IC50: 171 nM
[1]
  Kd: 200 nM
[2]
  IC50: 198 nM
[3]
  IC50: 79 nM
[4]; read-out: pKd (converted)
  Kd: 79.4 nM

## CCOC(=O)C1=C2C(=NC1=O)c1cccc3c(N4CCSCC4)ccc2c13
[2]
  IC50: 2200 nM
[3]
  IC50: > 10000 nM

## O=C1N=C2C(=C1NCc1ccccc1)c1ccc(N3CCSCC3)c3cccc2c13
[2]
  IC50: > 10000 nM
[3]
  IC50: 521 nM

## N#CC1=C2C(=NC1=O)c1cccc3c(Sc4ccc(N)cc4)ccc2c13
Bcl-2-like protein 1
  IC50: 291 nM
[1]
  Kd: 331 nM
[2]
  IC50: 331 nM
[3]
  IC50: 90 nM
[4]; read-out: pKd (converted)
  Kd: 91.2 nM

## CCCCCNC1=C2C(=NC1=O)c1cccc3c(N4CCSCC4)ccc2c13
[3]
  IC50: 37 nM

## O=C1N=C2C(=C1NCCCc1ccccc1)c1ccc(N3CCSCC3)c3cccc2c13
Bcl-2-like protein 1
  IC50: 43 nM
[1]
  Kd: 49 nM
[2]
  IC50: 49 nM
[3]
  IC50: 15 nM
[4]; read-out: pKd (converted)
  Kd: 15.1 nM

## CCCOC(=O)C1=C2C(=NC1=O)c1cccc3c(N4CCSCC4)ccc2c13
[2]
  IC50: 2100 nM
[3]
  IC50: > 10000 nM

## N#CC1=C2C(=NC1=O)c1cccc3c(N4CCSCC4)ccc2c13
[5]
  solubility: 2 µg/mL (≈ 6.04 µM)
Bcl-2-like protein 1
  IC50: 625 nM
[1]
  Kd: 708 nM
[2]
  IC50: 715 nM
[3]
  IC50: 95 nM
[4]; read-out: Kd
  Kd: 954 nM
[4]; read-out: pKd (converted)
  Kd: 95.5 nM
[6]
  Kd: 28700 nM

## CCCCCCNC1=C2C(=NC1=O)c1cccc3c(Sc4ccc(OC)cc4)ccc2c13
Bcl-2-like protein 1
  IC50: 181 nM
[1]
  Kd: 204 nM
[2]
  IC50: 206 nM
[3]
  IC50: 78 nM
[4]; read-out: pKd (converted)
  Kd: 77.6 nM
